Bioassay records as filed in PubChem BioAssay.
Cneo AK release: Cryptococcus neoformans lysis via adenylate kinase release; AID 651654; lysis activity, % at 15 µM; 360,000 tested, 0.2% active; C. neoformans lysis, adenylate kinase release luminescence, 4 h; normalised: neutral wells 0, clomiphene wells 100;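 active = mean lysis activity across replicates of at least 80%, whatever share of replicates individually reach that level; inactive = mean lysis activity below 80%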
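read-out = cell lysis signal | test system = log-phase Cryptococcus neoformans yeast cells | input = cells at 5 × 10^6 per mL | medium = fresh YPD growth medium | signal = luminescent adenylate kinase detection reagent | timing = 4 h at 37 °C static, read 1 h later | dosing = single dose | controls = Clomiphene as positive lysis control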
PGC1a acetyl inh: PGC1a acetylation modulation, inhibitor mode | 350,000 tested, 0.17% active | U2OS PGC1a acetylation, AlphaScreen anti-acetyl-lysine; with virally co-expressed GCN5 acetyltransferase | inhibition, % at 15.6 µM | AID 651687;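 active = every replicate shows inhibition of at least 40%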;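 also: 0% = neutral control wells and 100% = positive control wells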
FGF22 binding: binders of recombinant human FGF22 by thermal shift; Q9HCT0; SYPRO orange fluorescence; percent of sucrose octasulfate shift, DMSO zero; activity (Tm shift, normalised), % at 9.99 µM; 340,000 tested, 1.5% active; AID 651658;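 active = mean Tm shift, scaled 0 neutral to 100 positive control, at about 1.3% or above, every replicate too, limit read from the data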
Target sequence (Q9HCT0 whole entry, looked up): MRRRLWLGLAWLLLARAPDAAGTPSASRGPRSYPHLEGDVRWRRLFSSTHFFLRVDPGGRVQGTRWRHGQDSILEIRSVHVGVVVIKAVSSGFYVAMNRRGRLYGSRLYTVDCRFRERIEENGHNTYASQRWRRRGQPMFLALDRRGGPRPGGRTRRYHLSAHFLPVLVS
ERAP1 HTS inh: inhibitors of human ERAP1 aminopeptidase. Q9NZ08. 340,000 tested, 0.15% active. recombinant ERAP1, Leu-AMC fluorescence, 60 min. inhibition, % at 10.7 µM. AID 652197;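 active = mean replicate inhibition of at least 30%, or all replicates individually reaching that 30% level; inactive = mean below 30% and not every replicate reaching it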;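 also: 0% = neutral control wells and 100% = L-leucinethiol positive control wells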
rRNA inh HTS: selective bacterial rRNA inhibition in E. coli. E. coli WT GFP vs humanized-ribosome RFP mutants, fluorescence, 24 h; active compounds read low; DMSO median 0, no signal -100. GFP signal change (wild-type ribosome), % (test concentration not listed). 350,000 tested, 1.6% active;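 active = significant combined selectivity score with lowered wild-type GFP, culture density cut under 30%, mutant RFP and density less affected; inactive = any of these conditions unmet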
HIV Env fusion: HIV envelope-mediated fusion inhibition. inhibition, % at 12.3 µM. 360,000 tested, 1.1% active. AID 651610. HeLa-JRFL Env/CEM21 cell fusion, luciferase;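 active = mean replicate inhibition score of at least 50 and every replicate individually at or above 50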;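 also: 0% = plate neutral controls and 100% = maraviroc near 300 nM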
Numbers without * were called inactive; ? = inconclusive; · = no result shown; [ ] = another dose, or the depositor's remark. Shown are actives, neighbours in structure and some others; about 3.5% of the full set was active somewhere.

SMILES	Cneo AK release	PGC1a acetyl inh	FGF22 binding	ERAP1 HTS inh	rRNA inh HTS	HIV Env fusion
c1ccc(CN(Cc2ccccc2)C(c2ccnc3ccccc23)c2nnnn2-c2ccc3c(c2)OCCO3)cc1 (stereo unspecified)	·	·	0	2	23	22
CNC[C@H]1OCCCC[C@H](C)Oc2ccc(NC(=O)Cc3ccccc3)cc2C(=O)N([C@H](C)CO)C[C@@H]1C	108*	11	0	-1	3	-2[16.7 µM]
COc1ccc(NC(=O)C2(C)CCN2Cc2ccccc2OC(F)F)cc1OC (stereo unspecified)	0	10	0	1	-5	71*
O=S1OC(c2ccccc2)c2cc(Cl)ccc21 (stereo unspecified)	-2	9	0	1	-15*	-5
C[C@@H]1CN([C@@H](C)CO)C(=O)c2cc(NC(=O)c3ccccc3)ccc2O[C@@H](C)CCCCO[C@H]1CN(C)Cc1ccc(C(=O)O)cc1	0	11	0	5	3	62*[16.7 µM]
CN(Cc1nc2ccccc2c(=O)[nH]1)C(=O)c1ccc(S(=O)(=O)N(C)C)cc1	0	5	·	·	·	-60
Cc1cc(=O)oc2cc(OC(C)C(=O)O)c(Cl)cc12 (stereo unspecified)	-2	·	·	·	·	·
CC1CCC/C(=C\c2ccc(O)cc2)C1=O (stereo unspecified)	-3	6	0	3	·	-4
COCCCNC(=O)c1sc2ncnc(N3CCc4ccccc4C3)c2c1C	-6	5	·	·	·	78*
COc1ccccc1C1=NC(c2ccc(C)cc2)N=C1C (stereo unspecified)	·	-8	44*	-2	·	-252
O=C(c1cccc(F)c1)N1CCN=C1SCc1cccnc1	3	-1	0	·	5	7
CCOc1cc(/C=N/NC(=O)COc2ccc(Cl)cc2)ccc1OS(=O)(=O)c1ccccc1	2	-19	·	·	·	?
CC=Cc1ccc2n(c1=O)C[C@@H]1[C@@H](CO)[C@H](C(=O)N3CCOCC3)[C@H]2N1CC1CCCC1 (mixture of isomers)	0	·	0	0	1	·
COc1ccccc1NC(=O)C(C)NC(c1ccccc1)c1ccccc1 (stereo unspecified)	-1	·	0	-2	3	59*
COc1ccc(S(=O)(=O)N(C)C[C@H]2Oc3ccc(NC(=O)Nc4ccc(C(F)(F)F)cc4)cc3C(=O)N([C@H](C)CO)C[C@H]2C)cc1	0	9	0	-1	-1	3[16.7 µM]
COc1cc(NC(=O)CSc2ncnc3scc(-c4ccccc4)c23)c(C(=O)O)cc1OC	·	·	43*	0	11	11
O=C(CSc1nc(-c2ccccc2Cl)ns1)NCc1ccc2c(c1)OCO2	·	·	·	·	·	-3
Nc1nnc(C(F)(F)F)s1	·	·	0	-3	10	2
CS(=O)(=O)c1ccc2nc(NC(=O)c3cc(-c4ccccc4)nn3-c3ccccc3)sc2c1	0	-13	43*	8	3	-15
COc1cc(NC(=O)C(F)(F)F)cc(OC)c1	0	·	·	·	·	-42
CCOC(=O)[C@]12CCC=C1N(Cc1ccccc1)C(=O)[C@H](CC(=O)NCC13CC4CC(CC(C4)C1)C3)C2	·	·	0	·	0	64*
O=C(Nc1ccc(S(=O)(=O)Nc2ccc(Cl)cc2)cc1)C1CCCO1 (stereo unspecified)	3	-4	·	·	·	?
COc1ccc(-c2csc(NCCn3c(C)nc4cc(C(F)(F)F)ccc43)n2)cc1	-1	-10	0	-1	7	-14
Clc1cccc(-c2noc3ncnc(Nc4ccc5c(c4)OCO5)c23)c1	-2	2	0	3	-22*	34
CCN(CC)S(=O)(=O)c1cccc(-c2n[nH]c(=S)n2/N=C/c2ccc(OC(F)F)cc2)c1	·	·	1	4	-18*	-7
SMILES	Cneo AK release	PGC1a acetyl inh	FGF22 binding	ERAP1 HTS inh	rRNA inh HTS	HIV Env fusion
COc1ccc(OC)c(NC(=O)c2ccc(NS(=O)(=O)c3c(C)noc3C)cc2)c1	1	-4	·	·	·	15
O=C(NCCc1c[nH]c2ccccc12)c1ccc(Br)o1	2	·	2.3*	-5	-1	·
O=C(O)C1CCCN1S(=O)(=O)c1ccc(Cl)c(Cl)c1 (stereo unspecified)	1	9	0	0	-5	·
CN(C)c1ccc(C(=O)Nc2ccc(S(=O)(=O)Nc3nccs3)cc2)cc1	2	1	0	0	-1	·
Cc1ccc(C(=O)Cc2ccccc2)cc1	·	-13	44*	0	3	·
CN1CCC(N(C)CC(=O)Nc2ccc3c(c2)OC(F)(F)O3)CC1	-1	0	0	-2	10	-1
Cc1cc(N)c2cc(NC(=O)/C=C/c3ccccc3Cl)ccc2n1	4	80*	·	·	·	·
Cc1cc(C(=O)NNC(=O)C(C)(C)Oc2ccc(Cl)cc2)c(C)o1	0	-3	0	-1	-6	·
O=C(COC(=O)c1cccc(Br)c1)NC1CCCCCCC1	-2	0	0	2	5	58*
C[C@H]1CN=C(Nc2ccccc2)N1CCCC1CCCC1	1	-12	0	-2	-1	-14
CC(C)NC(=O)N1[C@H](C#N)[C@@H](c2ccc(C#CC3CCCC3)cc2)[C@@H]1CO	-3	-7	0	6	2	-27[16.7 µM]
C[C@@H]1CN([C@@H](C)CO)C(=O)c2cc(NS(=O)(=O)c3cccs3)ccc2O[C@@H]1CN(C)C(=O)NC1CCCCC1	6	5	0	-4	-3	·
O=C(Nc1cccc(F)c1)c1cc(S(=O)(=O)N2CCC(C(=O)O)CC2)ccc1F	-2	-1	·	·	·	77*
CCOC(=O)c1nc(Nc2ccc(N3CCC(C)CC3)cc2)c2ccccc2n1	-4	-36	-1	-5	-16	62*
O=C(O)COc1ccccc1/C=N/NC(=O)CSc1nc2ccccc2n1Cc1ccc(Cl)cc1	1	5	1.4*	·	-27	15
COc1ccc(CC(=O)N/N=C(\C)c2ccc(Br)s2)cc1	1	8	0	2	0	-19
Cc1ccc(-c2nc(CSCC(=O)NCc3cccnc3)c(C)o2)cc1	0	13	·	·	·	58*
Cc1ccc(NC(=O)C(OC(=O)c2ccc(O)cc2)c2ccccc2)cc1Cl (stereo unspecified)	0	·	78*	1	·	-52
COc1ccc(C(=O)NNC(=O)CCC(=O)Nc2ccc(C)cc2C)cc1	-2	-4	0	-4	·	2
COCCCn1c(SCc2ccc(OC)cc2)nc2cc(OC)c(OC)cc2c1=N	0	-12	·	·	·	57*
NS(=O)(=O)c1ccc(CCNC(=O)c2cc(-c3ccc(Br)cc3)nc3ccccc23)cc1	·	·	·	·	·	-5
COc1ccccc1CC(=O)Nc1c[nH]c(=O)[nH]c1=O	·	·	0	-1	6	-32
